According to PMC4703501 (Leukemia, 2015):
“Also recorded” adds a separate entry of the source.

Tests used:
[1] = tested on: Z138C; assay: GI50 growth inhibition assay; assay type: cell-based; settings: Homo sapiens, 96 h
Outline: (§1)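 Cells from ATCC were grown in DMEM or RPMI with 10% FBS and penicillin-streptomycin at 37°C, humidified, 5% CO₂, and tested mycoplasma-negative. They were seeded at 2.5×10³ cells per 0.1 ml per well. Test compound was added 24 hrs after plating at a range of concentrations. Viable cells were measured by Cell Titer Blue from duplicate wells 96 hrs after treatment.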

[2] = tested on: GRANTA-519; assay: GI50 growth inhibition assay; assay type: cell-based; settings: Homo sapiens, Granta-519, 96 h
Outline: (§2)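 Cell lines were grown in DMEM or RPMI with 10% FBS and pen-strep at 37°C, 5% CO₂, and were mycoplasma-negative. Cells were seeded at 2.5×10³ per 0.1 ml per well, and test compound was added 24 hrs later at the indicated concentrations. Viable cells were measured by resazurin (Cell Titer Blue) read-out 96 hrs post-treatment in duplicate wells.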

[3] = tested on: DLD-1; assay: GI50 growth inhibition assay; assay type: cell-based; settings: Homo sapiens, DLD-1, 96 h
Outline: as §2

[4] = tested on: COLO-205; assay: GI50 growth inhibition assay; assay type: cell-based; settings: Homo sapiens, COLO 205, 96 h
Outline: as §2

[5] = tested on: HCT-15; assay: GI50 growth inhibition assay; assay type: cell-based; settings: Homo sapiens, HCT-15, 96 h
Outline: as §2

[6] = tested on: SNU-5; assay: GI50 growth inhibition assay; assay type: cell-based; settings: Homo sapiens, SNU-5, 96 h
Outline: as §2

[7] = tested on: SNU-398; assay: GI50 growth inhibition assay; assay type: cell-based; settings: Homo sapiens, SNU-398, 96 h
Outline: as §2

[8] = tested on: MDA-MB-231; assay: GI50 growth inhibition assay; assay type: cell-based; settings: Homo sapiens, MDA-MB-231, 96 h
Outline: as §2

[9] = tested on: BT-474; assay: GI50 growth inhibition assay; assay type: cell-based; settings: Homo sapiens, BT-474, 96 h
Outline: as §1

[10] = tested on: BT-20; assay: GI50 growth inhibition assay; assay type: cell-based; settings: Homo sapiens, BT-20, 96 h
Outline: as §2

[11] = biological target: CDK1 (Homo sapiens, UniProt P06493); assay: in vitro kinase assay; assay type: biochemical; settings: data not shown
[12] = biological target: CDK2 (Homo sapiens, UniProt P24941); assay: in vitro kinase assay; assay type: biochemical; settings: data not shown
[13] = biological target: CDK5 (Homo sapiens, UniProt Q00535); assay: in vitro kinase assay; assay type: biochemical; settings: data not shown
[14] = biological target: CDK8 (Homo sapiens, UniProt P49336); assay: in vitro kinase assay; assay type: biochemical; settings: data not shown
[15] = tested on: Granta 519 and Z138C cells; assay: apoptosis markers; assay type: cell-based, human
Outline: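 Granta 519 and Z138C cells were treated with test compound, then lysed in NP-40 buffer. Western blots on nitrocellulose assessed full-length caspases 3, 7 and 9 and PARP cleavage as apoptosis markers.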

[16] = tested on: Granta 519 and Z138C cells; assay: CDK4/CYCLIN D/Rb pathway western blot; assay type: cell-based, human; settings: 24 hours
Outline: (§3)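 Granta 519 and Z138C cells (RPMI or DMEM, 10% FBS, pen-strep, 37°C, 5% CO₂) received vehicle or increasing concentrations of test compound for 24 hours. Whole-cell extracts were made in NP-40 lysis buffer (Tris pH 7.4, NaF, Na₃VO₄), run on SDS-PAGE and blotted to nitrocellulose. Detection used infrared imaging, GAPDH was the loading control, and 4 independent experiments were done.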

[17] = tested on: Granta 519 and Z138C cells; assay: PI3K/AKT/mTOR pathway western blot; assay type: cell-based, human; settings: 24 hours
Outline: as §3

[18] = tested on: Granta 519 and Z138 cell lines; assay: MAP kinase pathway; assay type: cell-based, human; settings: 24 hrs
[19] = tested on: exponentially growing Z138 cells; assay: p65; assay type: cell-based, human; settings: 24 hrs
Outline: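 Exponentially growing Z138 cells were exposed to test compound. Whole-cell extracts were probed by western blot for p65 (NF-kB) phosphorylation.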

[20] = tested on: HeLa cells; assay: TNF-α induced p65 NF-kB phosphorylation western blot; assay type: cell-based, human; settings: 5ng/ml TNF-α for 5 min after treatment
Outline: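 Positive-control system: HeLa cells were pretreated with test compound, then stimulated with 5ng/ml TNF-α for 5 min. Phospho-p65 NF-kB was assessed by western blot of whole-cell extracts.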

[21] = tested on: primary patient-derived MCL cells (MEM1 ibrutinib-sensitive, MEM2 ibrutinib-resistant); assay: Annexin V staining of primary patient-derived MCL; assay type: cell-based, human; settings: 5µM ON123300; 24 hrs (legend: 18 hrs)
Outline: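 Patient MCL specimens (lymph node or peripheral blood) made into single-cell suspensions and cryopreserved in 90% FBS/10% DMSO in liquid nitrogen. Cells exposed to the indicated concentrations of test compound for 18 hrs. Apoptosis read as FITC-Annexin V staining by flow cytometry.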

[22] = tested on: primary patient-derived MCL cells (MEM1, MEM2); assay: Rb and AKT pathway western blot in primary MCL; assay type: cell-based, human; settings: both primary MCL samples, 18 hrs
Outline: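 Red cells were removed from primary MCL samples with ammonium chloride. Cells were then treated with increasing concentrations of test compound for 18 hrs and lysed in RIPA buffer (25mM Tris-HCl pH 7.5, 150mM NaCl, 1% NP40, 1% SDS, phosphatase inhibitors). […], nitrocellulose transfer and infrared imaging.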

[23] = maximum tolerated dose study; assay type: in vivo, CD-1 mice
Outline: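 Female CD-1 mice (10–12 weeks), n=3 per group, were used. One arm received a single ip dose of 100 or 200 mg/kg, with toxicity signs and body weight followed for 7 days. The other arm received 200mg/kg ip for 5 consecutive days, followed for 10 days.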

[24] = tested on: Z138C xenograft; assay: Z138C tumor xenograft assay; assay type: in vivo, nu/nu mice
[25] = tested on: MCL cell lines; assay: GI50 assays, MCL cell lines versus other tumor types; assay type: cell-based, human; settings: over a 96 hr period
Outline: as §2

CDK5, sequence (Q00535 whole entry): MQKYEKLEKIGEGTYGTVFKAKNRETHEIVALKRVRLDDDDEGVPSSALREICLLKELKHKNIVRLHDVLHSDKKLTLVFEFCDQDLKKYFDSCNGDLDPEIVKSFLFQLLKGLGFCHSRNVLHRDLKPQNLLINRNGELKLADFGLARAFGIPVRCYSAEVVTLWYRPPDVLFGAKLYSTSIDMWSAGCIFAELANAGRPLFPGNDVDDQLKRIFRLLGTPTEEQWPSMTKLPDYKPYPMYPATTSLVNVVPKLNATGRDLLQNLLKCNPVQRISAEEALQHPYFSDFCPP
CDK5, sequence (Q15078 99-307 partner limits assumed): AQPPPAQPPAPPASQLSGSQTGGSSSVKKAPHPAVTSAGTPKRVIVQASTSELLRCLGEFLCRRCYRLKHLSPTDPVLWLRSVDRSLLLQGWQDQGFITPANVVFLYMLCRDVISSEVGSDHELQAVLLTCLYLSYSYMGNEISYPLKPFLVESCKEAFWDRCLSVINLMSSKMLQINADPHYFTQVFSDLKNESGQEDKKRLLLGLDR
CDK1, sequence (P06493 whole entry): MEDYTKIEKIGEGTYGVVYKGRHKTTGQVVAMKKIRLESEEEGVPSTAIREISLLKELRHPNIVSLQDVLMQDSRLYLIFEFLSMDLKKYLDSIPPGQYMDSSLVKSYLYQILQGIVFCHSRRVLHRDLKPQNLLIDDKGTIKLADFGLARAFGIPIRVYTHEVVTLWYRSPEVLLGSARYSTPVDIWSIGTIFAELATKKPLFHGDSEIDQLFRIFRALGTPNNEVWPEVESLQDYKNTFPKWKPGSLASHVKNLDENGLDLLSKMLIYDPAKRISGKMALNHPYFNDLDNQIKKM
CDK1, sequence (P14635 whole entry, further chain): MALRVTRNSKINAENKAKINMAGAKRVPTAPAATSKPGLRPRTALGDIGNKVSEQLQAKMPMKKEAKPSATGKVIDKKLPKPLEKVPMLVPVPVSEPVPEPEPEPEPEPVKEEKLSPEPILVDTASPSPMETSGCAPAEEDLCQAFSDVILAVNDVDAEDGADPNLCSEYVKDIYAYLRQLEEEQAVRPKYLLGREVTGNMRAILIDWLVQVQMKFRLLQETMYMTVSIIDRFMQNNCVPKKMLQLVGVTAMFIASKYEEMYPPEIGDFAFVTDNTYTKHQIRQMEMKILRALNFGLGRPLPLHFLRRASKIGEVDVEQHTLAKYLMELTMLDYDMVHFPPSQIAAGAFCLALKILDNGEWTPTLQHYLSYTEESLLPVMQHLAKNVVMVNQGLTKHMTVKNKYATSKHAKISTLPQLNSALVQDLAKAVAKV
CDK8, sequence (P49336 whole entry): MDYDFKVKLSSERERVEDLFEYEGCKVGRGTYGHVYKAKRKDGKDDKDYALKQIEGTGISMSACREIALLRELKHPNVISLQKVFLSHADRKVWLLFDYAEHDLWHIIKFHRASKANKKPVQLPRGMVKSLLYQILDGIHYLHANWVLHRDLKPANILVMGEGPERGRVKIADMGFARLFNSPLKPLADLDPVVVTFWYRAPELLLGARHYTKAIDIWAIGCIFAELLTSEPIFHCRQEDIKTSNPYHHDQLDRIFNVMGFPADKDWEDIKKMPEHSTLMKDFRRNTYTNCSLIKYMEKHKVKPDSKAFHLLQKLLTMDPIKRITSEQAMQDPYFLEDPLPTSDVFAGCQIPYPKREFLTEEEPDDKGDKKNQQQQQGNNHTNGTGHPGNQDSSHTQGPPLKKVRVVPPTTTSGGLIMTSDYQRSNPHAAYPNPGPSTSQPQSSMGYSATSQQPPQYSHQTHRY
CDK8, sequence (P24863 whole entry partner): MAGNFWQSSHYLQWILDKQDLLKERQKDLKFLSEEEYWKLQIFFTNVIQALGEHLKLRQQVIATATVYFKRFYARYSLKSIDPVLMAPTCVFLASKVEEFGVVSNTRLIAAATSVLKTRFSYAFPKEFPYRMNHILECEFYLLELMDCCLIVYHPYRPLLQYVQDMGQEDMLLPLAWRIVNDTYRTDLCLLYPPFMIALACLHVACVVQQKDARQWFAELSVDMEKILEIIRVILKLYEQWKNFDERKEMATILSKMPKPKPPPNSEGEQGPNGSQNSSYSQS

## CN1CCN(c2ccc(Nc3ncc4cc(C#N)c(=O)n(C5CCCC5)c4n3)cc2)CC1 [ON123300, 8-cyclopentyl-2-[4-(4-methyl-piperazin-1-yl)-phenylamino]-7-oxo-7,8-dihydro-pyrid o[2,3-d]pyrimidine-6-carbonitrile]
[1]
  GI50: 0.025 µM
[2]
  GI50: 0.035 µM
[3]
  GI50: 0.1 µM
[4]
  GI50: 0.2 µM
[5]
  GI50: 0.4 µM
[6]
  GI50: 0.2 µM
[7]
  GI50: 0.3 µM
[8]
  GI50: 0.2 µM
[9]
  GI50: 0.25 µM
[10]
  GI50: 0.1 µM
[11]
  inhibitory activity against CDK1: little inhibitory activity
[12]
  inhibitory activity against CDK2: little inhibitory activity
[13]
  inhibitory activity against CDK5: little inhibitory activity
[14]
  inhibitory activity against CDK8: little inhibitory activity
[15]; 72–96 hrs incubation, data not shown
  PARP cleavage at lower concentrations: readily resulted in PARP cleavage
[15]; 24 hrs
  concentration at which PARP cleavage is seen: greater than or equal to 2.5 µM
  levels of full-length caspases 3, 7 and 9: decreases in the levels of full-length forms of caspases 3, 7 and 9
[16]
  levels of CDK4 and CDK2: unaffected
  p21 levels: loss of p21 levels
[16]; as a function of concentration
  levels of CYCLIN D1: declined
[16]; increasing concentrations
  phosphorylation of pRb and p130: inhibited the phosphorylation of pRb and p130
[17]
  AKT Ser473 phosphorylation: inhibition of AKT Ser473 phosphorylation
  FOXO1 phosphorylation: inhibition of FOXO1 phosphorylation
  mTOR phosphorylation at Ser2481: inhibition of mTOR phosphorylation at Ser2481
  phosphorylation of 4EBP1 and S6RB: inhibited
[18]
  phosphorylation status of MEK or ERK kinases: neither ON123300 nor PD0332991 has any effect
[19]
  phosphorylation status of p65 (NF-kB): no change
[20]
  phosphorylation status of p65: little or no effect
[21]
  cells stained Annexin V+: ~100%
[22]
  levels of Rb and AKT phosphorylation: reductions in the levels of Rb and AKT phosphorylation
  phosphorylation of S6RB: inhibited
[23]; 200mg/kg ip for 5 consecutive days, at least 10 days post-administration
  survival rate: 100%
[23]; 200mg/kg ip for 5 consecutive days, data not shown
  signs of toxicity: did not exhibit any signs of toxicity
[23]; mice, administered orally or intraperitoneally
  toxicity: minimally toxic
[23]; single ip dose 100 or 200 mg/kg, 7 days
  survival rate: 100%
[23]; single ip dose 100 or 200 mg/kg, monitored 7 days
  signs of toxicity and body weights: No signs of toxicity or weight loss
[24]; 100mg/kg daily treatment
  total body weights: did not cause a significant reduction
[24]; 100mg/kg daily, ip, 2-week period, p<0.05
  tumor growth: significantly inhibited; also recorded: markedly inhibited tumor growth
[25]
  concentrations inducing growth arrest and cell death: 25 to 50 nM
